Screens: PubChem BioAssay, several laboratories
MEKK2 WT-MEK5 = raises or lowers MEK5 binding to wildtype human MEKK2 PB1 domain; Q9Y2U5; bead flow cytometry, Alexa488-MEK5 binding to MEKK2 WT; actives lie on both sides; binding response (% of control), % at 10 µM; hit rate 1.1% among 290,000; AID 1531; in the data active means binding response below about 67% or above about 130%; inconclusive means no clear call, values can overlap the other calls; inactive means in between
MEKK2 mut-MEK5 = signal of MEK5 binding to mutant human MEKK2 PB1 domain | bead flow cytometry, Alexa488-MEK5 binding to MEKK2 mutant | percent response, % at 10 µM | hit rate 0.35% among 290,000 | AID 1530; in the data active means percent response above about 24%, passing the limit was not always enough
MEKK3 PB1 HTS = MEKK3-MEK5 PB1 interaction, increase or decrease. Q99759. bead-based flow cytometry, Alexa488-MEK5 binding to MEKK3; actives lie on both sides; 0 = blocked by unlabeled MEK5, 100 = vehicle. binding response (% of control), % at 10 µM. hit rate 1.4% among 290,000. AID 1529;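 active means binding response more than 3 SD above or below the average of its plate-row segment, actives on both sides; inconclusive means wells at one plate position flagged as instrument error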;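 further: Alexa488 bead fluorescence after subtracting the streptavidin-only scavenger bead signal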
IMP-1 inh-1 = inhibitors of Pseudomonas aeruginosa IMP-1 metallo-beta-lactamase | purified IMP-1, nitrocefin hydrolysis, epi-absorbance fluorescence | inhibition, % at 5.6 µM | hit rate 0.45% among 290,000 | AID 1556;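 active means inhibition above the mean plus 3 SD of all compounds in the same screening run, cut at about 4.5% in these data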;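 further: 0% = IMP-1 with DMSO and 100% = DMSO wells lacking enzyme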
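Assay system: purified recombinant IMP-1 beta-lactamase. Input: IMP-1 0.2 nM before substrate addition. Buffer or medium: Zinc- and detergent-supplemented HEPES buffer, pH 7.1. Schedule: 25 °C, 15 min preincubation, 25 min reaction. Signal: Epi-absorbance fluorescence, 480 nm excitation, 530 nm emission. Evaluation: percent inhibition from optical density relative to buffer-blank wells.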
VIM-2 inhibitor = blocks Pseudomonas aeruginosa VIM-2 metallo-beta-lactamase | purified VIM-2, nitrocefin hydrolysis, epi-absorbance fluorescence | inhibition, % at 5.6 µM | hit rate 0.89% among 290,000;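 active means inhibition above the mean of all tested compounds plus 3 SD, cutoff set per screening run, cut at about 7.5% in these data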;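 further: red hydrolysis product quenches plate fluorescence so inhibitors raise well fluorescence; 0% = enzyme with DMSO and 100% = DMSO without enzyme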
IMP-1 inh-2 = IMP-1 inhibition, counter-screen for VIM-2 inhibitors | 1,300 tested, under 10 active | shares compounds with VIM-2 inhibitor | inhibition, % at 5.6 µM | purified IMP-1, nitrocefin hydrolysis, epi-absorbance fluorescence; call rule not given here;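 further: 0% = enzyme with vehicle and 100% = vehicle without enzyme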
VIM-2 FRET ctr = inhibits VIM-2 in FRET assay to exclude epi-absorbance artifacts | shares compounds with VIM-2 inhibitor | purified VIM-2, CCF2 FRET substrate hydrolysis | inhibition, % at 5.6 µM | hit rate 23% among 1,300 | AID 1857;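 active means inhibition above the mean of all tested compounds plus 3 SD, cut at about 19% in these data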;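 further: 0% = VIM-2 plus DMSO and 100% = no enzyme wells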
TEM-1 counter = blocks E. coli TEM-1 beta-lactamase in VIM-2 selectivity screen; AID 1866; hit rate 3% among 1,300; inhibition, % at 5.6 µM; Purified TEM-1, nitrocefin hydrolysis, epi-absorbance fluorescence; shares compounds with VIM-2 inhibitor;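 active means inhibition above that campaign's mean inhibition plus 3 SD, cut at about 0.46% in these data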;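 further: 0% = TEM-1 with DMSO and 100% = TEM-1 with 100 µM potassium clavulanate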
Target sequence (P62593 whole entry, looked up): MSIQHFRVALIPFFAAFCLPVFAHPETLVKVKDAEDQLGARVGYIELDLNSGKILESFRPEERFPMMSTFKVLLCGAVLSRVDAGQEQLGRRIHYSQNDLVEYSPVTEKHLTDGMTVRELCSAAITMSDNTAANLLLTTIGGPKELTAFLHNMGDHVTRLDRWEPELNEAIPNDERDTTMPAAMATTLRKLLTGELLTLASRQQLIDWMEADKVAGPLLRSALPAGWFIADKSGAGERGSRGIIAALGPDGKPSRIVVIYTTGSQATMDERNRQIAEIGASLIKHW
VIM-2 inh conf = confirmation of P. aeruginosa VIM-2 metallo-beta-lactamase inhibitors; shares compounds with VIM-2 inhibitor; AID 2187; inhibition, % at 5.6 µM; hit rate 96% among 1,300; purified VIM-2, nitrocefin hydrolysis, epi-absorbance;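 active means inhibition of the VIM-2 beta-lactamase enzyme above about 11% from the earlier first-round screen, limit read from the data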;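 further: 0% = VIM-2 with DMSO and 100% = buffer wells without enzyme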
* hit, by the source's call; ? = inconclusive; . = no result given. Shown are actives, neighbours in structure and some others; about 3.4% of the full set was active somewhere.

SMILES	MEKK2 WT-MEK5	MEKK2 mut-MEK5	MEKK3 PB1 HTS	IMP-1 inh-1	VIM-2 inhibitor	IMP-1 inh-2	VIM-2 FRET ctr	TEM-1 counter	VIM-2 inh conf
C(=N\Nc1ncnc2sc3c(c12)CCC3)/c1ccncc1	107	1	107	-5	34*	-2	-6	-4	53*
Cc1ccc(-n2c(-c3cccc(C)c3)n[nH]c2=S)cc1	98	-1	99	-4	0	.	.	.	.
CCn1cc(/C=C/C(=O)Nc2ccn(Cc3c(F)c(F)cc(F)c3F)n2)cn1	107	4	111	-4	-3	.	.	.	.
O=S(=O)(NCc1ccco1)N1CCCCCC1	100	-3	94	-6	-4	.	.	.	.
Cc1nn2c(NCCCN(C)C)c3c(nc2c1-c1ccccc1)CCCC3	75	-13	65	-1	45*	-2	0	-6	53*
Cc1nn(CC(=O)NCCCN2CCC(N3CCCCC3)CC2)c(=O)c2cc(-c3ccccc3)nn12	122	4	101	-2	22*	-4	-1	-6	37*
COc1ccc(-c2n[nH]c(=S)n2-c2ccc3c(c2)OCCO3)cc1OC	91	-12	90	-1	18*	-3	50*	-6	31*
CCc1cc(=O)oc2cc(C)cc(OCC(=O)NCCCN3CCOCC3)c12	96	-6	93	-1	14*	-3	-1	-6	22*
CC(C)(c1ccccc1)c1ccc(OCC(O)CN2CCCC2)cc1 (stereo not drawn)	127	6	108	-4	-1	.	.	.	.
CCSc1ccc2nnc(-c3cccs3)n2n1	99	9	103	-2	17*	-3	-3	-8	28*
COc1cc([C@@H]2C[C@H]3CN(c4ccccc4)C(=O)[C@]34CCCN24)cc(OC)c1OC	95	-1	97	-1	-2	.	.	.	.
C=CCN1C(c2ccccc2)=CS/C1=C(/C#N)c1nnc(N2CCOCC2)n1-c1ccccc1	95	-1	95	-2	-1	.	.	.	.
CCOC(=O)CNc1nc(Oc2ccc(=O)n(C)n2)nc(N(CC)CC)n1	94	-2	92	-2	-5	.	.	.	.
COc1cnc(-c2ccccn2)nc1Oc1cccc(C(F)(F)F)c1	98	0	98	-5	45*	-5	-29	-5	60*
NC(=S)NN=C1c2cc(OCCN3CCOCC3)ccc2-c2ccc(OCCN3CCOCC3)cc21	114	11	106	-3	59*	-3	-3	-11	71*
Cc1ccc2occ(/C=N/NC(=O)c3ccc(O)cc3)c(=O)c2c1	96	-1	100	4	-7	.	.	.	.
COCCn1c(C)cc(C(=O)CSc2nc3ccccc3c(=O)n2Cc2ccco2)c1C	100	-1	103	-4	0	.	.	.	.
CSc1nc(SCC(=O)O)c2c3c(sc2n1)COC(C)(C)C3	98	5	101	-4	17*	-3	43*	-6	25*
CCCCNC(=O)CCn1nc(-c2ccccc2)ccc1=O	.	.	.	-4	-4	.	.	.	.
Cc1cc(OCCCn2ccnc2)ccc1[N+](=O)[O-]	104	3	103	-1	28*	-2	-8	-6	39*
O=C(COc1ccc2c(c1)oc(=O)c1ccccc12)NCCN1CCOCC1	97	-6	96	2	19*	-3	1	-6	27*
Cc1cc(NCCCn2ccnc2)n2nc(-c3ccc(Cl)cc3)cc2n1	111	-4	102	-2	38*	-3	-23	-5	47*
O=C(CN1C(=O)CSC1=O)Nc1ccccc1N1CCOCC1	92	-2	98	-1	0	.	.	.	.
S=c1nc(-c2ccccc2)[nH]n1-c1ccccc1	.	.	.	-2	-3	.	.	.	.
CCc1nn(CC(=O)N2CCN(CC)CC2)c(=O)c2cc3sccc3n12	101	-1	98	1	41*	-3	3	-8	50*
SMILES	MEKK2 WT-MEK5	MEKK2 mut-MEK5	MEKK3 PB1 HTS	IMP-1 inh-1	VIM-2 inhibitor	IMP-1 inh-2	VIM-2 FRET ctr	TEM-1 counter	VIM-2 inh conf
Clc1cccc(-c2ccc(/C=N/n3cnnc3)o2)c1	99	0	100	1	19*	-1	-3	1.9*	33*
O=c1[nH]c(SCc2n[nH]c(=S)n2-c2ccccc2)nc2ccccc12	98	-4	98	-3	28*	-1	55*	0	40*
Cc1cccc(C2c3[nH]c4ccccc4c3CCN2C(=O)c2cc(CC(C)C)[nH]c(=O)n2)n1 (stereo not drawn)	95	-10	106	-2	24*	-4	58*	-5	36*
CC(C)(C)c1cc(NC(=O)CSc2nnc(NCc3ccccc3)s2)n(-c2ccccc2)n1	103	10	102	-2	-2	.	.	.	.
CCOc1ccc(Oc2c(/C=N/NC(C)=O)c(C)nn2-c2ccccc2)cc1	97	1	99	1	0	.	.	.	.
Cc1ccc(-n2c(-c3nn(C)c(C)c3Cl)n[nH]c2=S)cc1	102	2	101	-4	19*	-4	54*	-8	36*
CCCSC1=N/C(=C\c2ccc([N+](=O)[O-])o2)C(=O)S1	86	-5	98	-2	-1	.	.	.	.
O=C(Nc1nccs1)c1cc(-c2ccncc2)nc2ccccc12	100	0	107	0	-1	.	.	.	.
COc1ccccc1-n1c(-c2ccco2)n[nH]c1=S	102	2	102	-1	22*	-3	44*	-8	28*
Cc1c(N2C(=O)/C(=C/c3cccc4ccccc34)SC2=S)c(=O)n(-c2ccccc2)n1C	85	-7	94	0	50*	1	13	-4	12*
CS(=O)(=O)Nc1cccc(C2=NN(C(=O)c3ccccc3)C(c3cccs3)C2)c1 (stereo not drawn)	101	2	103	-2	-1	.	.	.	.
CCOC(=O)c1cnc(-n2nc(C)cc2C)nc1NCCO	94	-9	103	-2	1	.	.	.	.
COC(=O)/C(=C1/Oc2cc(C)oc(=O)c2S1)C(F)(F)F	95	-2	101	-1	1	.	.	.	.
